ChEMBL document CHEMBL3108710, “Discovery of a novel class of dimeric Smac mimetics as potent IAP antagonists resulting in a clinical candidate for the treatment of cancer (AZD5582)” (J Med Chem, 2013)
Activity calls are given as the source filed them. The rule behind the calls is not given here.

How the values were obtained:
[1] = tested on: BT-549; test: Growth inhibition of human BT549 cells; type: functional, cell-based
[2] = tested on: 647-V; test: Growth inhibition of human 647V cells; type: functional, cell-based
[3] = tested on: MIA PaCa-2; test: Growth inhibition of human MIAPaCa2 cells; type: functional, cell-based
[4] = species: Homo sapiens; test: Growth inhibition of human 97-7 cells; type: functional
[5] = tested on: MDA-MB-231; test: Antitumor activity against human MDA-MB-231 cells xenografted in CB17 SCID mouse assessed as tumor growth inhibition at 0.1 to 3 mg/kg, iv administered once a week for 2 weeks measured twice a week for 78 days; type: functional, organism-based
In short: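 MDA-MB-231 tumors were implanted orthotopically in mice and grown to about 120 mm³ average. Vehicle or compound was then given intravenously once weekly for 2 weeks, at 0.1, 0.5 or 3.0 mg/kg. Tumor volume was measured twice weekly for 78 days and reported as geometric mean ± SE.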

[6] = tested on: Mus musculus; test: Induction of caspase-3 cleavage in tumor of CB17 SCID mouse xenografted with human MDA-MB-231 cells at 0.05 to 3 mg/kg, iv after 4 to 18 hrs by ELISA; type: functional, organism-based
In short: (§1)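 Mice bearing MDA-MB-231 xenografts received a single intravenous dose. Intratumoral cIAP1 protein and cleaved caspase-3 levels were measured at 4, 6 and 18 h postdose.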

[7] = tested on: Mus musculus; test: Induction of cIAP1 degradation in tumor of CB17 SCID mouse xenografted with human MDA-MB-231 cells at 0.05 to 3 mg/kg, iv up to 18 hrs by ELISA; type: functional, organism-based; in short: as §1
[8] = tested on: MDA-MB-231; test: Induction of apoptosis in human MDA-MB-231 cells assessed as cell death at 0.5 to 1.5 nM preincubated for 1 to 3 hrs followed by compound-washout measured after 72 hrs by MTS assay; type: functional, cell-based
In short: (§2)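 MDA-MB-231 cells were exposed to increasing compound concentrations for 1 or 3 h, rinsed, then given drug-free medium. Active caspase-3 per well was read at 24 h total. Survival was measured by MTS at 72 h total; 0% survival means complete cell death.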

[9] = tested on: MDA-MB-231; test: Induction of apoptosis in human MDA-MB-231 cells assessed as caspase-3 cleavage at 0.5 to 1.5 nM preincubated for 1 to 3 hrs followed by compound-washout measured after 24 hrs by luciferase reporter gene assay; type: functional, cell-based; in short: as §2
[10] = target: T1, E3 ubiquitin-protein ligase XIAP (Homo sapiens, UniProt P98170); test: Inhibition of XIAP-caspase-9 interaction in human MDA-MB-231 cells at 1 uM after 4 hrs by immunoprecipitation assay; type: cell-based
In short: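 MDA-MB-231 cells were left untreated or exposed to 1 μM compound for 4 h. Caspase-9 was immunoprecipitated from the lysates, and caspase-9–XIAP complexes were detected by blotting.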

[11] = target: T1, E3 ubiquitin-protein ligase XIAP; test: Binding affinity to XIAP in human MDA-MB-231 cells assessed as effect on protein level at 0.1 to 100 nM after 4 hrs by Western blotting analysis; type: cell-based
In short: (§3)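 MDA-MB-231 cells were treated with a range of compound concentrations. IAP protein levels were assessed by western blot: cIAP2 after 1 h, XIAP after 4 h.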

[12] = target: T2, Baculoviral IAP repeat-containing protein 3 (Homo sapiens, UniProt Q13489); test: Binding affinity to cIAP2 in human MDA-MB-231 cells assessed as induction of protein degradation at 0.03 to 1 nM after 1 hr by Western blotting analysis; type: cell-based; in short: as §3
[13] = target: T3, Baculoviral IAP repeat-containing protein 2 (Homo sapiens, UniProt Q13490); test: Binding affinity to cIAP1 in human MDA-MB-231 cells assessed as induction of protein degradation after 1 hr by Western blotting analysis; type: cell-based
[14] = Aqueous solubility of the compound at pH 4 to 6; type: physicochemical
[15] = Chemical stability of the compound assessed as amide hydrolysis at pH >8; type: physicochemical
[16] = Chemical stability of the compound assessed as amide hydrolysis at pH 1; type: physicochemical; conditions: buffer
[17] = Photostability of the compound; type: physicochemical
[18] = Hydrolytic stability of the compound at pH 4 to 6; type: physicochemical; conditions: buffer
[19] = target: T1, E3 ubiquitin-protein ligase XIAP; test: Displacement of AbuRPFK-5FAM from GST-tagged XIAP BIR2 domain ([…] to P260) (unknown origin) after 20 mins by fluorescence polarization assay
In short: (§4)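 Competitive fluorescence polarization binding assay. Measures displacement of a 5-carboxyfluorescein-tagged synthetic peptide from the AVPI groove of the isolated BIR domain.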

[20] = target: T2, Baculoviral IAP repeat-containing protein 3; test: Displacement of AbuRPFK-5FAM from GST-tagged cIAP2 BIR3 domain (I235 to A336) (unknown origin) after 20 mins by fluorescence polarization assay; in short: as §4
[21] = AUC in Han Wistar rat at 0.5 mg/kg, iv by LC-MS/MS analysis; type: ADME, organism-based; set-up: dose 0.5 mg/kg, route intravenous; conditions: plasma
In short: (§5)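 Rat PK after a single intravenous bolus. Parameters derived from plasma levels: total plasma clearance, steady-state volume of distribution, half-life and AUC.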

[22] = Elimination half life in Han Wistar rat at 0.5 mg/kg, iv by LC-MS/MS analysis; type: ADME, organism-based; set-up: dose 0.5 mg/kg, route intravenous; conditions: in vivo, read-out: beta t1/2 (converted); in short: as §5
[23] = Volume of distribution at steady state in Han Wistar rat at 0.5 mg/kg, iv by LC-MS/MS analysis; type: ADME, organism-based; set-up: dose 0.5 mg/kg, route intravenous; conditions: in vivo, read-out: Vdss; in short: as §5
[24] = Total plasma clearance in Han Wistar rat at 0.5 mg/kg, iv by LC-MS/MS analysis; type: ADME, organism-based; set-up: dose 0.5 mg/kg, route intravenous; in short: as §5
[25] = Apparent permeability from apical to basolateral side in human Caco2 cells; type: ADME, cell-based; conditions: Caco-2
[26] = tested on: MDA-MB-231; test: Antiproliferative activity against human MDA-MB-231 cells assessed as growth inhibition after 48 hrs by Alamar Blue assay; type: functional; conditions: MDA-MB-231, 48 h
[27] = target: T3, Baculoviral IAP repeat-containing protein 2; test: Binding affinity to cIAP1 in human MDA-MB-231 cells assessed as induction of protein degradation after 1 hr by ELISA; type: cell-based
[28] = target: T1, E3 ubiquitin-protein ligase XIAP; test: Displacement of AbuRPFK-5FAM from GST-tagged XIAP BIR3 domain (N252 to E350) (unknown origin) after 20 mins by fluorescence polarization assay; in short: as §4
[29] = target: T3, Baculoviral IAP repeat-containing protein 2; test: Displacement of AbuRPFK-5FAM from GST-tagged cIAP1 BIR3 domain (L250 to G350) (unknown origin) after 20 mins by fluorescence polarization assay; in short: as §4
[30] = AUC in Han Wistar rat at 0.8 mg/kg, iv by LC-MS/MS analysis; type: ADME, organism-based; set-up: dose 0.8 mg/kg, route intravenous; conditions: plasma; in short: as §5
[31] = Elimination half life in Han Wistar rat at 0.8 mg/kg, iv by LC-MS/MS analysis; type: ADME, organism-based; set-up: dose 0.8 mg/kg, route intravenous; conditions: in vivo, read-out: beta t1/2 (converted); in short: as §5
[32] = Volume of distribution at steady state in Han Wistar rat at 0.8 mg/kg, iv by LC-MS/MS analysis; type: ADME, organism-based; set-up: dose 0.8 mg/kg, route intravenous; conditions: in vivo, read-out: Vdss; in short: as §5
[33] = Total plasma clearance in Han Wistar rat at 0.8 mg/kg, iv by LC-MS/MS analysis; type: ADME, organism-based; set-up: dose 0.8 mg/kg, route intravenous; in short: as §5
[34] = AUC in Han Wistar rat at 1 mg/kg, iv by LC-MS/MS analysis; type: ADME, organism-based; set-up: dose 1 mg/kg, route intravenous; conditions: plasma; in short: as §5
[35] = Elimination half life in Han Wistar rat at 1 mg/kg, iv by LC-MS/MS analysis; type: ADME, organism-based; set-up: dose 1 mg/kg, route intravenous; conditions: in vivo, read-out: beta t1/2 (converted); in short: as §5
[36] = Volume of distribution at steady state in Han Wistar rat at 1 mg/kg, iv by LC-MS/MS analysis; type: ADME, organism-based; set-up: dose 1 mg/kg, route intravenous; conditions: in vivo, read-out: Vdss; in short: as §5
[37] = Total plasma clearance in Han Wistar rat at 1 mg/kg, iv by LC-MS/MS analysis; type: ADME, organism-based; set-up: dose 1 mg/kg, route intravenous; in short: as §5
[38] = Aqueous equilibrium solubility of compound in phosphate buffer at pH 7.4 after 24 hrs by HPLC-UV analysis; type: physicochemical

T1 sequence (P98170 whole entry): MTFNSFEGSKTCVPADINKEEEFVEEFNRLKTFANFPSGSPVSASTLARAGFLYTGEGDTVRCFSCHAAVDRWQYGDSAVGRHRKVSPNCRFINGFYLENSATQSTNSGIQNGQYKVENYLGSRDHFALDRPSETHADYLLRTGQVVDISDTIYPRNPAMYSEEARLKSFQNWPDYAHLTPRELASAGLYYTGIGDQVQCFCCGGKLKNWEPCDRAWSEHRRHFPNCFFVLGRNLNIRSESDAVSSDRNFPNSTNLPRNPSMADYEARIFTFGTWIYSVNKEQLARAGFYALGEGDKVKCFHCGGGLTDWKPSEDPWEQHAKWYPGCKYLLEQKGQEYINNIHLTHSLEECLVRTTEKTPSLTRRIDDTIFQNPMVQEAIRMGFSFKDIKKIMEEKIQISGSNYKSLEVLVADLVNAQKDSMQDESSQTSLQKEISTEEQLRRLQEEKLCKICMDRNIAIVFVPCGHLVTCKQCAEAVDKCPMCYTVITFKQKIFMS
T3 sequence (Q13490 whole entry): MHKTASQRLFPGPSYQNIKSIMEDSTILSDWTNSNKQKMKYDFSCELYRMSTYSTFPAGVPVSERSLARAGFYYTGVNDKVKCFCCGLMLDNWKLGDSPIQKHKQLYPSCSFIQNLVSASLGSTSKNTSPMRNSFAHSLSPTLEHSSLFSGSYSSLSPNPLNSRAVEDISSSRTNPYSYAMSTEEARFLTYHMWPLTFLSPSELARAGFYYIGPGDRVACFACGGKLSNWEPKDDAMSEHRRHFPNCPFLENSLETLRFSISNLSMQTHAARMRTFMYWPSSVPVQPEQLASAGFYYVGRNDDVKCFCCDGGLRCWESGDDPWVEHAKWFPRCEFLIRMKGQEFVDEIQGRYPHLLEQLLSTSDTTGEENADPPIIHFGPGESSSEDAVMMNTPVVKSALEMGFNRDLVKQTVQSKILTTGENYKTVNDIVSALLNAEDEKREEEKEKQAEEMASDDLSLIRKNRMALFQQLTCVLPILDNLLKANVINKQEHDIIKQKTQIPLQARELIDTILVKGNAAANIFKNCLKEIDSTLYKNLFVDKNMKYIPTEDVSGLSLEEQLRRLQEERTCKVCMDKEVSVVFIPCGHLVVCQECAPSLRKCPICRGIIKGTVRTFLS
T2 sequence (Q13489 whole entry): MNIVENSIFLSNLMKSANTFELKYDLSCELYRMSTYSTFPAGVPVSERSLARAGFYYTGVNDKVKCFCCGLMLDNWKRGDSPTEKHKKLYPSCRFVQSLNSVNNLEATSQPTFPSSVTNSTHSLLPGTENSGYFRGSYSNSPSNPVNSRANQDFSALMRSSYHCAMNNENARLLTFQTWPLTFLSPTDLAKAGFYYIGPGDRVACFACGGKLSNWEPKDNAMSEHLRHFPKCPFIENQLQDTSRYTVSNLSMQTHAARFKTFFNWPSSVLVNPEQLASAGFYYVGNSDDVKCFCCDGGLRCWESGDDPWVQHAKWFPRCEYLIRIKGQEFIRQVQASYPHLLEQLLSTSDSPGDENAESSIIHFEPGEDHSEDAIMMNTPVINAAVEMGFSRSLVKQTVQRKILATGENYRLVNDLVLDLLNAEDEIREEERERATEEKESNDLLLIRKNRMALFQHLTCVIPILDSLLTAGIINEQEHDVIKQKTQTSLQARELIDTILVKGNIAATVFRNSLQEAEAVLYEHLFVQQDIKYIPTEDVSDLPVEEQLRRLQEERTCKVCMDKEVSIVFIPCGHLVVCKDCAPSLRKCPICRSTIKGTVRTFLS

Structure (SMILES): CN[C@@H](C)C(=O)N[C@H](C(=O)N1CCC[C@H]1C(=O)N[C@H]1c2ccccc2C[C@H]1OCC#CC#CCO[C@@H]1Cc2ccccc2[C@@H]1NC(=O)[C@@H]1CCCN1C(=O)[C@@H](NC(=O)[C@H](C)NC)C1CCCCC1)C1CCCCC1 [listing 1 of 2 here]
- growth inhibition (GI) [1]: Active
- growth inhibition (GI) [2]: Active
- growth inhibition (GI) [3]: Active
- growth inhibition (GI) [4]: Active
- TGI [5]: Active
- Activity [6]: Active
- Activity [7]: Active
- Activity [8]: Active
- Activity [9]: Active
- inhibition [10]: Active
- Activity [11]: inactive
- Activity [12]: Active
- Activity [13]: Dose-dependent effect

Structure (SMILES): CN[C@@H](C)C(=O)N[C@H](C(=O)N1CCC[C@H]1C(=O)N[C@H]1c2ccccc2C[C@H]1OCC#CC#CCO[C@@H]1Cc2ccccc2[C@@H]1NC(=O)[C@@H]1CCCN1C(=O)[C@@H](NC(=O)[C@H](C)NC)C1CCCCC1)C1CCCCC1.Cl.Cl
- solubility [14]: > 7000 µg/mL

Structure (SMILES): CN[C@@H](C)C(=O)N[C@H](C(=O)N1CCC[C@H]1C(=O)N[C@H]1c2ccccc2C[C@H]1OCC#CC#CCO[C@@H]1Cc2ccccc2[C@@H]1NC(=O)[C@@H]1CCCN1C(=O)[C@@H](NC(=O)[C@H](C)NC)C1CCCCC1)C1CCCCC1 [listing 2 of 2 here]
- Stability [15]: Unstable
- Stability [16]: Unstable
- Stability [17]: Stable
- Stability [18]: Stable
- IC50 [19]: 21 nM
- IC50 [20]: 21 nM
- AUC [21]: 166 ng·h/mL
- half-life [22]: 0.5 h
- Vd [23]: 0.8 L/kg
- clearance [24]: 50 mL/min/kg
- Papp A→B [25]: < 0.1 ×10⁻⁶ cm/s
- GI50 [26]: < 0.06 nM
- EC50 [27]: 0.1 nM
- IC50 [28]: 15 nM
- IC50 [29]: 15 nM

Structure (SMILES): CN[C@@H](C)C(=O)N[C@H](C(=O)N1CCC[C@H]1C(=O)N[C@H]1c2ccccc2C[C@H]1OCCCCCCO[C@@H]1Cc2ccccc2[C@@H]1NC(=O)[C@@H]1CCCN1C(=O)[C@@H](NC(=O)[C@H](C)NC)C1CCCCC1)C1CCCCC1
- AUC [30]: 262 ng·h/mL
- half-life [31]: 3.6 h
- Vd [32]: 1.4 L/kg
- clearance [33]: 45 mL/min/kg
- GI50 [26]: < 0.1 nM
- EC50 [27]: 0.1 nM

Structure (SMILES): CN[C@@H](C)C(=O)N[C@H](C(=O)N1CCC[C@H]1C(=O)N[C@H]1c2ccccc2C[C@H]1OCCOCCO[C@@H]1Cc2ccccc2[C@@H]1NC(=O)[C@@H]1CCCN1C(=O)[C@@H](NC(=O)[C@H](C)NC)C1CCCCC1)C1CCCCC1
- AUC [34]: 206 ng·h/mL
- half-life [35]: 1.2 h
- Vd [36]: 1.9 L/kg
- clearance [37]: 80 mL/min/kg
- GI50 [26]: < 0.1 nM
- EC50 [27]: 0.6 nM

Structure (SMILES): CN[C@@H](C)C(=O)N[C@H](C(=O)N1CCC[C@H]1C(=O)N[C@H]1c2ccccc2C[C@H]1NC(=O)c1ccc(C(=O)N[C@@H]2Cc3ccccc3[C@@H]2NC(=O)[C@@H]2CCCN2C(=O)[C@@H](NC(=O)[C@H](C)NC)C2CCCCC2)cc1)C1CCCCC1
- AUC [21]: 230 ng·h/mL
- half-life [22]: 6.6 h
- Vd [23]: 1.4 L/kg
- clearance [24]: 37 mL/min/kg
- GI50 [26]: 6 nM
- EC50 [27]: 124 nM
- inhibition [29]: Active

Structure (SMILES): CN[C@@H](C)C(=O)N[C@H](C(=O)N1CCC[C@H]1C(=O)N[C@H]1c2ccccc2C[C@H]1OCC#CC#CCO[C@@H]1Cc2ccccc2[C@@H]1NC(=O)[C@@H]1CCCN1C(=O)[C@@H](NC(=O)[C@H](C)NC)C(C)(C)C)C(C)(C)C
- Papp A→B [25]: < 0.1 ×10⁻⁶ cm/s
- solubility thermodynamic at 24 h [38]: > 1000 µM
- GI50 [26]: < 2.4 nM
- EC50 [27]: 0.4 nM
